Screening results (PubChem BioAssay)
PME-1 primary: blocks human protein phosphatase methylesterase 1; recombinant PME-1, FP-Rh probe fluorescence polarization; Q9Y570; inhibition, % at 5.9 µM; hit rate 0.53% among 320,000; AID 2130;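 active = inhibition above the campaign mean of all compounds plus 3 SD, cut at about 26% in these data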;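 also: competitive labeling of PME-1 active site by serine hydrolase directed probe; 0% = PME-1 with DMSO and 100% = wells lacking PME-1 enzyme; inhibitors block probe labeling so polarization falls and inhibition rises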
Fam108B inh: counter-screen for RBBP9 inhibitors: inhibitors of mouse Fam108B; recombinant Fam108B, FP-Rh probe fluorescence polarization; inhibition, % at 9.51 µM; hit rate 0.33% among 300,000; AID 1947;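 active = inhibition above the screen mean inhibition plus 3 SD, computed separately per campaign, cut at about 18% in these data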;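 also: inhibitors lower polarization as less probe binds the enzyme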
LYPLA2 counter: counter-screen for PME1 inhibitors: inhibitors of human LYPLA2; O95372; hit rate 0.38% among 320,000; inhibition, % at 5.9 µM; recombinant LYPLA2, FP-Rh probe fluorescence polarization; AID 2177;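 active = inhibition above the screen-wide mean plus 3 SD, limit set per campaign, cut at about 26% in these data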;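 also: 0% = LYPLA2 with DMSO and 100% = wells lacking LYPLA2 enzyme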
Target sequence (O95372 whole entry, looked up): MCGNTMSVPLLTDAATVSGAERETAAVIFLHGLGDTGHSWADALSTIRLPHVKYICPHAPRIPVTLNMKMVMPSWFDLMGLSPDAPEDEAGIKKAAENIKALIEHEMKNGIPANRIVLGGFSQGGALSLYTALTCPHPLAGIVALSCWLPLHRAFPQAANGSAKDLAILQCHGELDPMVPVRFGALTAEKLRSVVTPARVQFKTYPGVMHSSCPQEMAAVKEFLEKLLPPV
RBBP9 inhibitor: inhibitors of human serine hydrolase RBBP9. inhibition, % at 7.94 µM. recombinant RBBP9, FP-Rh probe fluorescence polarization. hit rate 0.2% among 220,000;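 active = inhibition above the campaign mean of all tested compounds plus 3 SD, cut at about 14% in these data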;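 also: plate controls were DMSO wells with RBBP9 for no effect and wells lacking RBBP9 protein for full effect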
Target sequence (O75884 whole entry, looked up): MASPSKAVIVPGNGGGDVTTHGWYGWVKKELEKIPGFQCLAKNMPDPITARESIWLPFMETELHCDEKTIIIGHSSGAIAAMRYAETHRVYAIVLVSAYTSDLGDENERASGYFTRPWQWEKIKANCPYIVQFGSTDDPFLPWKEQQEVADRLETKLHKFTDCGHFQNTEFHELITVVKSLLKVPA
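System: RBBP9 protein / Buffer or medium: Tris/NaCl buffer pH 8.0 with 0.1% Pluronic / Probe or stimulus: Serine-hydrolase probe FP-Rh, 375 nM pre-mixing / Dosing: 7.94 µM single dose, 0.794% DMSO / Times: enzyme-compound preincubation 30 min, then probe labeling 45 min, 25 °C / Technique: fluorescence polarization (mP), excitation 525 nm, emission 598 nm / Replication: singlicate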
LYPLA1 inh: blocks human lysophospholipase 1, a PME1 counter-screen; O75608; recombinant LYPLA1, FP-Rh probe fluorescence polarization; inhibition, % at 5.9 µM; hit rate 0.16% among 320,000;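 active = inhibition above the mean of all tested compounds plus 3 SD, set per campaign, cut at about 14% in these data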;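 also: inhibitors block serine hydrolase probe labeling of LYPLA1 so polarization falls; 0% = enzyme with DMSO and 100% = wells lacking LYPLA1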
Target sequence (O75608 whole entry, looked up): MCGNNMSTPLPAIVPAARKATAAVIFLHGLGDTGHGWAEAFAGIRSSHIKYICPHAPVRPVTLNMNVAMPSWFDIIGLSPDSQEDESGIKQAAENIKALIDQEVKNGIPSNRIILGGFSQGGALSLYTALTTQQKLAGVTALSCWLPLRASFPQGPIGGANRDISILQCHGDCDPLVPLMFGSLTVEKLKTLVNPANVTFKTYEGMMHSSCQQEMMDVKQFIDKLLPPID
PAD4 FP inh: blocks human protein arginine deiminase 4. Q9UM07. hit rate 0.41% among 330,000. inhibition, % at 6.36 µM. AID 485272. recombinant PAD4, RCA probe fluorescence polarization;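 active = percent inhibition above a cutoff equal to the mean of all tested compounds plus 3 SD, cut at about 15% in these data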;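 also: 0% = PAD4 with RCA probe and DMSO and 100% = probe without PAD4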
PAD4 confirm: PAD4 (human) inhibition, confirmed; shares compounds with PAD4 FP inh; recombinant PAD4, RCA probe fluorescence polarization; inhibition, % at 6.36 µM; hit rate 28% among 1,200; AID 488796;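 active = mean inhibition across replicates above the hit cutoff set by the earlier primary screen, cut at about 15% in these data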;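 also: inhibitors block active-site labeling by the probe so polarization falls; 0% = PAD4 with probe and DMSO and 100% = probe without PAD4 enzyme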
An asterisk follows results filed as active. Rows were chosen to be rich in hits. Some 1.3% of all compounds tested hit in one or more screens of this group.

What do the screens show for `COc1cccc(C2=CC(c3ccc(OC)c(OC)c3)NC(=S)N2)c1` (configuration not stated)?
PME-1 primary: -7.0; Fam108B inh: -4.1; LYPLA2 counter: -4.8; RBBP9 inhibitor: -2.9; LYPLA1 inh: -5.3; PAD4 FP inh: 30.2*; PAD4 confirm: 55.9*

What do the screens show for `O=C(Nc1ccccn1)C(=O)N1CCCCC1`?
PME-1 primary: 3.5; Fam108B inh: 0.6; LYPLA2 counter: 4.0; RBBP9 inhibitor: 3.4; LYPLA1 inh: 3.6; PAD4 FP inh: 36.0*; PAD4 confirm: -2.4

How did COc1ccc(NC(=O)c2ccccc2F)cc1Cl do in these assays?
PME-1 primary: -1.0; Fam108B inh: -0.3; LYPLA2 counter: -7.2; RBBP9 inhibitor: -5.0; LYPLA1 inh: -4.0; PAD4 FP inh: 0.4

How did COc1cc(N)c(Cc2nccc3cc(OC)c(OC)cc23)cc1OC do in these assays?
PME-1 primary: -0.7; Fam108B inh: -0.5; LYPLA2 counter: -9.2; RBBP9 inhibitor: -5.0; LYPLA1 inh: -3.1; PAD4 FP inh: -15.6

What do the screens show for `Cc1c(OC(C)C(=O)NCC2CCC(C(=O)O)CC2)ccc2c(-c3ccccc3)cc(=O)oc12` (configuration not stated)?
PME-1 primary: 2.8; Fam108B inh: -4.1; LYPLA2 counter: 2.1; LYPLA1 inh: 0.8; PAD4 FP inh: -0.6

Results for CCN(CC)c1ccc2c(c1)oc(=O)c1c(Cl)cc(=O)oc12 ?
PME-1 primary: 0.5; Fam108B inh: 10.0; LYPLA2 counter: 7.2; RBBP9 inhibitor: -4.0; LYPLA1 inh: -1.8; PAD4 FP inh: 25.8*; PAD4 confirm: 19.1*

What do the screens show for `N#CCCN(Cc1ccccc1)C(=O)c1cccs1`?
PME-1 primary: -0.4; Fam108B inh: -3.8; LYPLA2 counter: 2.1; RBBP9 inhibitor: -1.5; LYPLA1 inh: -0.9; PAD4 FP inh: 31.1*; PAD4 confirm: 7.5

Results for O=C(NCc1ccc(C(=O)O)cc1)OCc1ccccc1 ?
PME-1 primary: -0.6; Fam108B inh: 0.3; LYPLA2 counter: -4.3; RBBP9 inhibitor: -0.7; LYPLA1 inh: -2.1; PAD4 FP inh: -1.2

What do the screens show for `O=c1[nH]nc(CNc2ccc(C(F)(F)F)cc2)c2ccccc12`?
PME-1 primary: 3.6; Fam108B inh: 2.9; LYPLA2 counter: -0.3; RBBP9 inhibitor: -8.9; LYPLA1 inh: -5.4; PAD4 FP inh: 0.8

How did CCCCn1c(-c2sccc2C)n[nH]c1=S do in these assays?
PME-1 primary: -2.3; Fam108B inh: -0.1; LYPLA2 counter: 1.7; RBBP9 inhibitor: -7.5; LYPLA1 inh: -1.8; PAD4 FP inh: -3.1

What do the screens show for `Cc1cc(C)c2c(c1)-c1c(ssc1=S)C(C)(C)N2C(=O)CSc1nncn1C`?
PME-1 primary: 0.7; Fam108B inh: -0.9; LYPLA2 counter: 0.1; RBBP9 inhibitor: -7.3; LYPLA1 inh: 3.4; PAD4 FP inh: 33.8*; PAD4 confirm: 31.6*

What do the screens show for `CN(C)c1ccc(NC2=C(Cl)C(=O)c3ccccc3C2=O)cc1`?
PME-1 primary: 14.5; Fam108B inh: 9.2; LYPLA2 counter: 7.1; RBBP9 inhibitor: 3.4; LYPLA1 inh: 0.0; PAD4 FP inh: 28.2*; PAD4 confirm: 16.1*

Results for CCC(=O)N1CCc2cc(S(=O)(=O)N3CCN(c4ccccc4Cl)CC3)ccc21 ?
PME-1 primary: 4.1; Fam108B inh: 1.3; LYPLA2 counter: -11.2; LYPLA1 inh: -0.7; PAD4 FP inh: -5.3

Results for CSc1nnc(NC(=O)c2ccc(S(=O)(=O)N(C)C)cc2)s1 ?
PME-1 primary: 0.3; Fam108B inh: -0.2; LYPLA2 counter: 4.7; RBBP9 inhibitor: 1.6; LYPLA1 inh: 5.0; PAD4 FP inh: -0.1

How did CCN1C=C(Cc2ccc(F)cc2)C2=C(C1)C(c1ccc(F)cc1)C(C#N)=C(N)O2 (configuration not stated) do in these assays?
PME-1 primary: -3.1; Fam108B inh: -9.6; LYPLA2 counter: 0.9; RBBP9 inhibitor: -11.9; LYPLA1 inh: 2.2; PAD4 FP inh: 23.8*; PAD4 confirm: 13.5

Results for CC1CCN(c2c(NCc3ccc(C(=O)N4CCN(C5CCCCC5)CC4)cc3)c(=O)c2=O)CC1 ?
PME-1 primary: -5.3; Fam108B inh: 5.5; LYPLA2 counter: 10.2; RBBP9 inhibitor: 0.4; LYPLA1 inh: 3.0; PAD4 FP inh: -0.1

What do the screens show for `C=CCC(C(=O)NC(C)c1ccccc1)C(=O)NC(C)c1ccccc1` (configuration not stated)?
PME-1 primary: -4.3; Fam108B inh: 1.7; LYPLA2 counter: 2.7; LYPLA1 inh: -2.3; PAD4 FP inh: -1.3

Results for Cc1cc(=O)oc2c(CN3CCC(C)CC3)c(O)c(Cl)cc12 ?
PME-1 primary: 23.6; Fam108B inh: 12.3; LYPLA2 counter: 11.0; RBBP9 inhibitor: -2.1; LYPLA1 inh: 10.1; PAD4 FP inh: 32.6*; PAD4 confirm: 21.4*

What do the screens show for `Cc1ccc(NC(=O)c2ccc(=O)[nH]n2)cc1S(=O)(=O)Nc1ccc(SC(F)F)cc1`?
PAD4 FP inh: 22.2*; PAD4 confirm: 5.3

How did CN1CCN(CCCNC(=O)C2CCN(c3nnc(-n4cccc4)s3)CC2)CC1 do in these assays?
PME-1 primary: -6.0; Fam108B inh: 2.4; LYPLA2 counter: 0.7; RBBP9 inhibitor: -5.2; LYPLA1 inh: 1.7; PAD4 FP inh: 0.2

What do the screens show for `COc1ccc(NC(=O)c2cccnc2)cc1`?
PME-1 primary: 0.3; Fam108B inh: -3.9; LYPLA2 counter: -4.7; LYPLA1 inh: -3.2; PAD4 FP inh: -0.3

What do the screens show for `CCCSc1nnc(Sc2nnnn2-c2ccccc2)s1`?
PME-1 primary: -0.6; Fam108B inh: -1.1; LYPLA2 counter: 6.6; RBBP9 inhibitor: -1.0; LYPLA1 inh: 3.4; PAD4 FP inh: 35.3*; PAD4 confirm: 19.7*

How did COc1ccc(OC)c(N(C)S(=O)(=O)c2ccc3c(c2)N(C(C)=O)CCO3)c1 do in these assays?
PME-1 primary: 10.7; Fam108B inh: 6.5; LYPLA2 counter: 2.1; LYPLA1 inh: -1.3; PAD4 FP inh: 18.4*; PAD4 confirm: -2.4

What do the screens show for `NS(=O)(=O)c1ccc(NC(=O)COC(=O)CCCN2C(=O)c3cccc4cccc(c34)C2=O)cc1`?
PAD4 FP inh: -2.2

Results for S=C(NCc1ccco1)Nc1cccc(Cl)c1 ?
PME-1 primary: -6.1; Fam108B inh: -6.5; LYPLA2 counter: 5.2; RBBP9 inhibitor: -3.7; LYPLA1 inh: -5.9; PAD4 FP inh: 163.4*; PAD4 confirm: 0.1

What do the screens show for `Cc1ccc2c(=O)n3c(nc2c1)C(Cc1ccccc1)NC(=O)c1ccc(Cl)cc1-3` (configuration not stated)?
PME-1 primary: -12.3; LYPLA2 counter: -5.9; LYPLA1 inh: -6.1; PAD4 FP inh: 0.6

How did CN(Cc1c(F)cccc1Cl)C(=O)c1ccc(NC(=O)CC2SC(N3CCCC3)=NC2=O)cc1 (configuration not stated) do in these assays?
PME-1 primary: 1.4; Fam108B inh: -3.8; LYPLA2 counter: -11.3; LYPLA1 inh: -7.3; PAD4 FP inh: -6.8
